From PMC5084670 (Cancer Science, 2016)

Test: Phase I dose-escalation study: safety, adverse events
Type: in vivo, human
Summary of the method: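 Oral test compound was given once daily in 28-day cycles after a 7-day single-dose run-in, in Japanese and Hong Kong/Taiwan groups escalated separately. Toxicity was graded by CTCAE v3.0 using laboratory tests, physical examination, vital signs, weight and periodic ECG. DLTs were grade 3–4 events over the run-in plus cycle 1. MTD was set by an adaptive Bayesian logistic regression model with overdose control.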

[1] = group 2, 400 mg q.d. (n = 12), All grades
[2] = group 2, 400 mg q.d. (n = 12), Grade 3
[3] = group 2, 400 mg q.d. (n = 12), Grade 4
[4] = group 2, 600 mg q.d. (n = 8), All grades
[5] = group 2, 600 mg q.d. (n = 8), Grade 3
[6] = group 2, 600 mg q.d. (n = 8), Grade 4
[7] = group 2, 800 mg q.d. (n = 4), All grades
[8] = group 2, 800 mg q.d. (n = 4), Grade 3
[9] = group 2, 800 mg q.d. (n = 4), Grade 4
[10] = group 2, All patients (n = 24), All grades
[11] = group 2, All patients (n = 24), Grade 3
[12] = group 2, All patients (n = 24), Grade 4

SMILES: Cc1c(C(=O)Nc2ccc(N3C[C@@H](C)O[C@@H](C)C3)nc2)cccc1-c1ccc(OC(F)(F)F)cc1 [Sonidegib]
- Dysgeusia (drug-related adverse event) [1]: 2 (17) n (%)
- Fatigue (drug-related adverse event) [1]: 4 (33) n (%)
- Hepatic function abnormal (drug-related adverse event) [1]: 2 (17) n (%)
- Muscular weakness (drug-related adverse event) [1]: 0 (0) n (%)
- Myalgia (drug-related adverse event) [1]: 2 (17) n (%)
- Nausea (drug-related adverse event) [1]: 0 (0) n (%)
- Pyrexia (drug-related adverse event) [1]: 0 (0) n (%)
- Vomiting (drug-related adverse event) [1]: 0 (0) n (%)
- Blood creatine kinase increased (drug-related adverse event) [2]: 1 (8) n (%)
- Decreased appetite (drug-related adverse event) [2]: 0 (0) n (%)
- Diarrhea (drug-related adverse event) [2]: 0 (0) n (%)
- Dizziness (drug-related adverse event) [2]: 0 (0) n (%)
- Dysgeusia (drug-related adverse event) [2]: 0 (0) n (%)
- Fatigue (drug-related adverse event) [2]: 0 (0) n (%)
- Hepatic function abnormal (drug-related adverse event) [2]: 0 (0) n (%)
- Muscular weakness (drug-related adverse event) [2]: 0 (0) n (%)
- Myalgia (drug-related adverse event) [2]: 0 (0) n (%)
- Nausea (drug-related adverse event) [2]: 0 (0) n (%)
- Pyrexia (drug-related adverse event) [2]: 0 (0) n (%)
- Vomiting (drug-related adverse event) [2]: 0 (0) n (%)
- Blood creatine kinase increased (drug-related adverse event) [3]: 1 (8) n (%)
- Decreased appetite (drug-related adverse event) [3]: 0 (0) n (%)
- Diarrhea (drug-related adverse event) [3]: 0 (0) n (%)
- Dizziness (drug-related adverse event) [3]: 0 (0) n (%)
- Dysgeusia (drug-related adverse event) [3]: 0 (0) n (%)
- Fatigue (drug-related adverse event) [3]: 0 (0) n (%)
- Hepatic function abnormal (drug-related adverse event) [3]: 0 (0) n (%)
- Muscular weakness (drug-related adverse event) [3]: 0 (0) n (%)
- Myalgia (drug-related adverse event) [3]: 0 (0) n (%)
- Nausea (drug-related adverse event) [3]: 0 (0) n (%)
- Pyrexia (drug-related adverse event) [3]: 0 (0) n (%)
- Vomiting (drug-related adverse event) [3]: 0 (0) n (%)
- Blood creatine kinase increased (drug-related adverse event) [4]: 3 (38) n (%)
- Decreased appetite (drug-related adverse event) [4]: 3 (38) n (%)
- Diarrhea (drug-related adverse event) [4]: 1 (13) n (%)
- Dizziness (drug-related adverse event) [4]: 1 (13) n (%)
- Dysgeusia (drug-related adverse event) [4]: 3 (38) n (%)
- Fatigue (drug-related adverse event) [4]: 1 (13) n (%)
- Hepatic function abnormal (drug-related adverse event) [4]: 2 (25) n (%)
- Muscular weakness (drug-related adverse event) [4]: 1 (13) n (%)
- Myalgia (drug-related adverse event) [4]: 3 (38) n (%)
- Nausea (drug-related adverse event) [4]: 3 (38) n (%)
- Pyrexia (drug-related adverse event) [4]: 1 (13) n (%)
- Vomiting (drug-related adverse event) [4]: 2 (25) n (%)
- Blood creatine kinase increased (drug-related adverse event) [5]: 0 (0) n (%)
- Decreased appetite (drug-related adverse event) [5]: 0 (0) n (%)
- Diarrhea (drug-related adverse event) [5]: 0 (0) n (%)
- Dizziness (drug-related adverse event) [5]: 0 (0) n (%)
- Dysgeusia (drug-related adverse event) [5]: 0 (0) n (%)
- Fatigue (drug-related adverse event) [5]: 0 (0) n (%)
- Hepatic function abnormal (drug-related adverse event) [5]: 1 (13) n (%)
- Muscular weakness (drug-related adverse event) [5]: 0 (0) n (%)
- Myalgia (drug-related adverse event) [5]: 1 (13) n (%)
- Nausea (drug-related adverse event) [5]: 0 (0) n (%)
- Pyrexia (drug-related adverse event) [5]: 0 (0) n (%)
- Vomiting (drug-related adverse event) [5]: 0 (0) n (%)
- Blood creatine kinase increased (drug-related adverse event) [6]: 1 (13) n (%)
- Decreased appetite (drug-related adverse event) [6]: 0 (0) n (%)
- Diarrhea (drug-related adverse event) [6]: 0 (0) n (%)
- Dizziness (drug-related adverse event) [6]: 0 (0) n (%)
- Dysgeusia (drug-related adverse event) [6]: 0 (0) n (%)
- Fatigue (drug-related adverse event) [6]: 0 (0) n (%)
- Hepatic function abnormal (drug-related adverse event) [6]: 0 (0) n (%)
- Muscular weakness (drug-related adverse event) [6]: 0 (0) n (%)
- Myalgia (drug-related adverse event) [6]: 0 (0) n (%)
- Nausea (drug-related adverse event) [6]: 0 (0) n (%)
- Pyrexia (drug-related adverse event) [6]: 0 (0) n (%)
- Vomiting (drug-related adverse event) [6]: 0 (0) n (%)
- DLT in cycle 1 (creatine kinase elevation) (group 2, 800 mg): single DLT
- Blood creatine kinase increased (drug-related adverse event) [7]: 3 (75) n (%)
- Decreased appetite (drug-related adverse event) [7]: 2 (50) n (%)
- Diarrhea (drug-related adverse event) [7]: 1 (25) n (%)
- Dizziness (drug-related adverse event) [7]: 1 (25) n (%)
- Dysgeusia (drug-related adverse event) [7]: 1 (25) n (%)
- Fatigue (drug-related adverse event) [7]: 3 (75) n (%)
- Hepatic function abnormal (drug-related adverse event) [7]: 3 (75) n (%)
- Muscular weakness (drug-related adverse event) [7]: 3 (75) n (%)
- Myalgia (drug-related adverse event) [7]: 3 (75) n (%)
- Nausea (drug-related adverse event) [7]: 2 (50) n (%)
- Pyrexia (drug-related adverse event) [7]: 1 (25) n (%)
- Vomiting (drug-related adverse event) [7]: 1 (25) n (%)
- Blood creatine kinase increased (drug-related adverse event) [8]: 0 (0) n (%)
- Decreased appetite (drug-related adverse event) [8]: 1 (25) n (%)
- Diarrhea (drug-related adverse event) [8]: 0 (0) n (%)
- Dizziness (drug-related adverse event) [8]: 0 (0) n (%)
- Dysgeusia (drug-related adverse event) [8]: 0 (0) n (%)
- Fatigue (drug-related adverse event) [8]: 2 (50) n (%)
- Hepatic function abnormal (drug-related adverse event) [8]: 2 (50) n (%)
- Muscular weakness (drug-related adverse event) [8]: 2 (50) n (%)
- Myalgia (drug-related adverse event) [8]: 1 (25) n (%)
- Nausea (drug-related adverse event) [8]: 0 (0) n (%)
- Pyrexia (drug-related adverse event) [8]: 0 (0) n (%)
- Vomiting (drug-related adverse event) [8]: 0 (0) n (%)
- Blood creatine kinase increased (drug-related adverse event) [9]: 2 (50) n (%)
- Decreased appetite (drug-related adverse event) [9]: 0 (0) n (%)
- Diarrhea (drug-related adverse event) [9]: 0 (0) n (%)
- Dizziness (drug-related adverse event) [9]: 0 (0) n (%)
- Dysgeusia (drug-related adverse event) [9]: 0 (0) n (%)
- Fatigue (drug-related adverse event) [9]: 0 (0) n (%)
- Hepatic function abnormal (drug-related adverse event) [9]: 0 (0) n (%)
- Muscular weakness (drug-related adverse event) [9]: 0 (0) n (%)
- Myalgia (drug-related adverse event) [9]: 0 (0) n (%)
- Nausea (drug-related adverse event) [9]: 0 (0) n (%)
- Pyrexia (drug-related adverse event) [9]: 0 (0) n (%)
- Vomiting (drug-related adverse event) [9]: 0 (0) n (%)
- Blood creatine kinase increased (drug-related adverse event) [10]: 12 (50) n (%)
- Decreased appetite (drug-related adverse event) [10]: 5 (21) n (%)
- Diarrhea (drug-related adverse event) [10]: 2 (8) n (%)
- Dizziness (drug-related adverse event) [10]: 2 (8) n (%)
- Dysgeusia (drug-related adverse event) [10]: 6 (25) n (%)
- Fatigue (drug-related adverse event) [10]: 8 (33) n (%)
- Hepatic function abnormal (drug-related adverse event) [10]: 7 (29) n (%)
- Muscular weakness (drug-related adverse event) [10]: 4 (17) n (%)
- Myalgia (drug-related adverse event) [10]: 8 (33) n (%)
- Nausea (drug-related adverse event) [10]: 5 (21) n (%)
- Pyrexia (drug-related adverse event) [10]: 2 (8) n (%)
- Vomiting (drug-related adverse event) [10]: 3 (13) n (%)
- Blood creatine kinase increased (drug-related adverse event) [11]: 1 (4) n (%)
- Decreased appetite (drug-related adverse event) [11]: 1 (4) n (%)
- Diarrhea (drug-related adverse event) [11]: 0 (0) n (%)
- Dizziness (drug-related adverse event) [11]: 0 (0) n (%)
- Dysgeusia (drug-related adverse event) [11]: 0 (0) n (%)
- Fatigue (drug-related adverse event) [11]: 2 (8) n (%)
- Hepatic function abnormal (drug-related adverse event) [11]: 3 (13) n (%)
- Muscular weakness (drug-related adverse event) [11]: 2 (8) n (%)
- Myalgia (drug-related adverse event) [11]: 2 (8) n (%)
- Nausea (drug-related adverse event) [11]: 0 (0) n (%)
- Pyrexia (drug-related adverse event) [11]: 0 (0) n (%)
- Vomiting (drug-related adverse event) [11]: 0 (0) n (%)
- Blood creatine kinase increased (drug-related adverse event) [12]: 4 (17) n (%)
- Decreased appetite (drug-related adverse event) [12]: 0 (0) n (%)
- Diarrhea (drug-related adverse event) [12]: 0 (0) n (%)
- Dizziness (drug-related adverse event) [12]: 0 (0) n (%)
- Dysgeusia (drug-related adverse event) [12]: 0 (0) n (%)
- Fatigue (drug-related adverse event) [12]: 0 (0) n (%)
- Hepatic function abnormal (drug-related adverse event) [12]: 0 (0) n (%)
- Muscular weakness (drug-related adverse event) [12]: 0 (0) n (%)
- Myalgia (drug-related adverse event) [12]: 0 (0) n (%)
- Nausea (drug-related adverse event) [12]: 0 (0) n (%)
- Pyrexia (drug-related adverse event) [12]: 0 (0) n (%)
- Vomiting (drug-related adverse event) [12]: 0 (0) n (%)
- Maximum tolerated dose (MTD) (group 2, Bayesian logistic regression model, all grade 3 or 4 blood CK elevation incidents): 600 mg q.d.
- Drug-related AE: abnormal hepatic function (group 2, all doses): 29%
- Drug-related AE: fatigue (group 2, all doses): 33%
- Drug-related AE: increase in CK levels (group 2, all doses): 50%
- Drug-related AE: myalgia (group 2, all doses): 33%
- Patients with at least one AE suspected to be related to sonidegib (group 2, n = 18): 75%
- Patients with SAEs that led to drug discontinuation (in each group): four
- Time to recovery of CK after interruption of drug (most cases): 1 month
- Renal impairment or renal failure (patients with grade 3 or 4 CK elevation and high blood myoglobin): no patients experienced renal impairment or renal failure
- CK re-elevation after restart with a 200 mg dose (three patients at 400 mg interrupted for grade 3 CK elevation): not observed
